From ChEMBL document CHEMBL2093137, “WHO-TDR NTD Screening”
In brackets after ≈: the same amount, converted by molar mass.

Assays:
[1] = WHO-TDR: Cytotoxicity; type: toxicity, cell-based; conditions: human, MRC5 cells
[2] = tested on: Plasmodium falciparum K1; experiment: WHO-TDR: Malaria; type: functional, organism-based, Homo sapiens; conditions: Erythrocyte
Summary of the method: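 Values are IC50 figures for antiplasmodial potency. They come from a whole-organism screen of 10,000 diverse Life Chemicals compounds against Plasmodium falciparum K1 growing inside human red blood cells, run by previously published standard procedures.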

[3] = tested on: Trypanosoma cruzi; experiment: WHO-TDR: Chagas disease; type: functional, organism-based, Homo sapiens; conditions: MRC5
Summary of the method: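 Whole-organism screen of a 10,000-compound diverse library from Life Chemicals, filtered for drug-likeness and reactive groups, against intracellular amastigotes of Trypanosoma cruzi Tulahuen CL2 beta-galactosidase strain grown in MRC-5SV2 human lung fibroblast host cells. The assay followed previously published standard procedures, with a reference drug as positive control. Antiparasitic potency is reported as IC50.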

[4] = tested on: Trypanosoma brucei brucei; experiment: WHO-TDR: Human African Trypanosomiasis (HAT); type: functional, organism-based; conditions: Squib-427
Summary of the method: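 Values are IC50 figures for antiparasitic potency. They come from a whole-organism screen of 10,000 diverse Life Chemicals compounds against bloodstream-form Trypanosoma brucei (Squib 427 strain).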

[5] = tested on: Leishmania infantum; experiment: WHO-TDR: Leishmaniasis; type: functional, organism-based, Mus musculus; conditions: Macrophage
Summary of the method: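 Values are IC50 figures for antiparasitic potency. They come from a whole-organism screen of a 10,000-compound diverse Life Chemicals library against Leishmania infantum MHOM/MA(BE)/67 amastigotes inside murine peritoneal macrophage host cells.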

[6] = tested on: Schistosoma mansoni; experiment: WHO-TDR: Schistosomiasis; type: functional; set-up: concentration or dose not given beside the values
Summary of the method: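 Activity appears as percent inhibition and as IC50. The underlying screen tested a diverse library of 10,000 compounds, supplied by Life Chemicals, on whole larval and/or adult worms of the Puerto Rican strain of Schistosoma mansoni.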

[7] = tested on: Onchocerca ochengi; experiment: WHO-TDR: Onchocerciasis; type: functional; set-up: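 at 12.5 µM on microfilariae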
Summary of the method: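 Following previously published standard procedures, with reference drugs as positive controls, a diverse Life Chemicals library was tested on whole Onchocerca ochengi or Onchocerca lienalis microfilariae. The library held 10,000 compounds filtered for drug-likeness and reactive groups. Activity is recorded both as percent inhibition and as IC50.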

[8] = tested on: Brugia malayi; experiment: WHO-TDR: Lymphatic Filariasis; type: functional; set-up: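 tested at 10 µM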
Summary of the method: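 Following previously published standard procedures, compounds were tested on whole Brugia malayi microfilariae, with reference drugs as positive controls. They came from a diverse Life Chemicals collection of 10,000 compounds filtered for drug-likeness and reactive groups. Results appear as percent inhibition and as IC50.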

| SMILES | IC50 [1] [mg/L] | IC50 [2] [mg/L] | IC50 [3] [mg/L] | IC50 [4] [mg/L] | IC50 [5] [mg/L] | % Inhibition [6] [%] | % Inhibition [7] [%] | % Inhibition [8] [%] |
| --- | --- | --- | --- | --- | --- | --- | --- | --- |
| CSc1ccccc1NC(=O)c1ccc(Cl)s1 | > 8.51 | > 8.51 | > 8.51 | > 8.51 | > 8.51 | 0 | 100 | 25 |
| CCCc1nnc(NC(=O)CSc2ccc(NC(=O)c3cccs3)nn2)s1 | > 12.6 | > 12.6 | > 12.6 | > 12.6 | 0.408 (≈ 0.97 µM) | 0 | 0 | 0 |
| COc1ccc(S(=O)(=O)N2CCN(c3ccc(-c4ccncc4)nn3)CC2)c(OC)c1 | > 13.2 | 2.48 (≈ 5.62 µM) | 5.69 (≈ 12.9 µM) | > 13.2 | 0.429 (≈ 0.972 µM) | 0 | 0 | 33.33 |
| O=C(NCCNc1ccc(Nc2ccccn2)nn1)c1ccc(C(F)(F)F)cc1 | 7.71 (≈ 19.2 µM) | 7.28 (≈ 18.1 µM) | > 12.1 | 11 (≈ 27.5 µM) | > 12.1 | 0 | 100 | 50 |
| COc1cc(C(=O)Nc2ccc3c(c2)N(C(=O)c2ccco2)CC3)cc(OC)c1OC | 2.08 (≈ 4.91 µM) | 11.5 (≈ 27.1 µM) | > 12.7 | > 12.7 | > 12.7 | 16.7 | 100 | 0 |
| CCOC(=O)c1ccccc1NC(=O)CSc1ncc(CO)n1Cc1ccc(OC)cc1 | > 13.7 | > 13.7 | > 13.7 | > 13.7 | > 13.7 | 0 | 100 | 25 |
| COc1cc(OC)cc(C(=O)N2CCN(c3nccn3-c3cccc(Cl)c3)CC2)c1 | > 13.9 | 6.13 (≈ 14.4 µM) | 4.18 (≈ 9.78 µM) | 4.5 (≈ 10.5 µM) | 4.5 (≈ 10.5 µM) | 0 | 100 | 0 |
| Cc1ccc(S(=O)(=O)NCC(c2cccc3ccccc23)N2CCOCC2)cc1C (stereo not given) | > 12.7 | 8.79 (≈ 20.7 µM) | 4.18 (≈ 9.85 µM) | 4.12 (≈ 9.71 µM) | > 12.7 | 0 | 100 | 25 |
| COc1ccc(C)cc1S(=O)(=O)N1CCN(c2ccc(-c3cccs3)nn2)CC1 | > 12.9 | > 12.9 | > 12.9 | > 12.9 | 0.418 (≈ 0.971 µM) | 0 | 0 | 0 |
| CCOc1cccc2sc(N(CCCn3ccnc3)C(=O)c3cccs3)nc12 | 5.87 (≈ 14.2 µM) | 0.573 (≈ 1.39 µM) | 4.08 (≈ 9.88 µM) | 4.31 (≈ 10.4 µM) | > 13.5 | 0 | 100 | 0 |
| O=C(c1ccc(Cl)cc1Cl)N1CCN(c2ccc(Nc3cccnc3)nn2)CC1 | > 12.9 | 7.24 (≈ 16.9 µM) | 3.7 (≈ 8.63 µM) | > 12.9 | > 12.9 | 0 | 100 | 0 |
| COc1ccc(C)cc1S(=O)(=O)NCCNc1ccc(Nc2cccc(C)n2)nn1 | > 12.9 | 3.4 (≈ 7.95 µM) | > 12.9 | 5.42 (≈ 12.7 µM) | > 12.9 | 0 | 100 | 0 |
| Cc1ccc(C)c2sc(N(CCCn3ccnc3)C(=O)Cc3ccc(F)cc3)nc12 | 3.26 (≈ 7.73 µM) | 3.4 (≈ 8.04 µM) | 0.495 (≈ 1.17 µM) | 3.98 (≈ 9.41 µM) | 4.46 (≈ 10.6 µM) | 0 | 100 | 0 |
| O=C(CSc1ccc(NC(=O)c2ccco2)nn1)Nc1ccccc1C(F)(F)F | > 12.7 | > 12.7 | > 12.7 | > 12.7 | > 12.7 | 0 | 100 | 0 |
| O=C(CSc1ccc(F)cc1)N(CCCn1ccnc1)c1nc2c(F)cccc2s1 | > 14.4 | 2.13 (≈ 4.8 µM) | 5.11 (≈ 11.5 µM) | 4.62 (≈ 10.4 µM) | > 14.4 | 0 | 100 | 0 |
| COc1nn(C)cc1-c1nnc(SCC(=O)N2CCC(Cc3ccccc3)CC2)n1C | 5.88 (≈ 13.3 µM) | 3.65 (≈ 8.28 µM) | 3.01 (≈ 6.84 µM) | 0.428 (≈ 0.971 µM) | 4.28 (≈ 9.71 µM) | 0 | 100 | 0 |
| NC(=O)c1ccc(NC(=O)CCCn2nc(-c3ccc(Cl)cc3)ccc2=O)cc1 | > 12.3 | > 12.3 | > 12.3 | > 12.3 | > 12.3 | 16.7 | 100 | 0 |
| O=S(=O)(c1cccc(F)c1)N1CCN(c2ccc(Nc3cccnc3)nn2)CC1 | 0.937 (≈ 2.26 µM) | 5.44 (≈ 13.1 µM) | > 12.4 | > 12.4 | 0.403 (≈ 0.972 µM) | 0 | 0 | 0 |
| O=C(NCCc1ccc(Cl)cc1)c1csc(NS(=O)(=O)c2ccccc2)n1 | > 12.7 | > 12.7 | > 12.7 | > 12.7 | > 12.7 | 0 | 100 | 20 |
| O=S(=O)(CCCOc1ccc2c(c1)OCO2)NCCc1c[nH]c2ccccc12 | > 12.1 | > 12.1 | 3.12 (≈ 7.74 µM) | > 12.1 | > 12.1 | 0 | 100 | 0 |
| O=C(CN1CCN(c2nccn2-c2cccc(Cl)c2)CC1)N1CCc2ccccc21 | 14.2 (≈ 33.6 µM) | 7.54 (≈ 17.9 µM) | 5.05 (≈ 12 µM) | 4.69 (≈ 11.1 µM) | 0.481 (≈ 1.14 µM) | 0 | 75 | 0 |
| COc1cccc(C(=O)N2CCN(c3ccc(-c4ccccn4)nn3)CC2)c1OC | 5.68 (≈ 14 µM) | 0.548 (≈ 1.35 µM) | 0.421 (≈ 1.04 µM) | 3.85 (≈ 9.49 µM) | 1.81 (≈ 4.46 µM) | 33.3 | 100 | 33.33 |
| CC(C)(C)C(=O)N1CCc2ccc(NC(=O)Cc3cccs3)cc21 | > 10.3 | > 10.3 | 4.11 (≈ 12 µM) | > 10.3 | 0.333 (≈ 0.972 µM) | 0 | 50 | 0 |
| O=c1ccc(-c2ccncc2)nn1CCCNS(=O)(=O)c1ccc2c(c1)CCCC2 | > 12.7 | > 12.7 | 4.77 (≈ 11.2 µM) | > 12.7 | > 12.7 | 0 | 100 | 0 |
| COc1ccc(S(=O)(=O)N2CCN(c3ccc(Nc4ccccn4)nn3)CC2)cc1 | > 12.8 | > 12.8 | > 12.8 | > 12.8 | 0.414 (≈ 0.971 µM) | 16.7 | 0 | 0 |
| O=c1ccc(-c2ccncc2)nn1CCNS(=O)(=O)c1ccc2c(c1)CCCC2 | > 12.3 | > 12.3 | > 12.3 | > 12.3 | > 12.3 | 0 | 100 | 0 |
| Cc1ccc(C)c2sc(N(CCCn3ccnc3)C(=O)COc3ccccc3)nc12 | 5.31 (≈ 12.6 µM) | 2.34 (≈ 5.56 µM) | 1.14 (≈ 2.71 µM) | 4.44 (≈ 10.6 µM) | 9.34 (≈ 22.2 µM) | 0 | 100 | 0 |
| CCn1ccnc1N1CCN(C(=O)c2cccc(OC)c2OC)CC1 | > 11.4 | > 11.4 | > 11.4 | > 11.4 | 0.37 (≈ 1.07 µM) | 8.3 | 0 | 0 |
| CCSc1nc(-c2ccccc2)c(NC(C)=O)s1 | > 8.35 | > 8.35 | > 8.35 | > 8.35 | 0.27 (≈ 0.97 µM) | 0 | 0 | 0 |
| CS(=O)(=O)c1ccc2nc(N(Cc3cccnc3)C(=O)c3cccc(Oc4ccccc4)c3)sc2c1 | > 15.5 | 4.49 (≈ 8.71 µM) | 0.275 (≈ 0.533 µM) | > 15.5 | > 15.5 | 0 | 0 | 0 |
